The Ki is a dissociation constant, usually derived from enzyme kinetics or from competition with a known ligand. High values mean weaker binding, low ones tighter binding.

Assay [1] in a line: Activity ratio of effective dose against vitamin D3 and inhibitory activity against androgen antagonistic activity. It is filed as functional. The method, boiled down: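 Ratio of ED50 for HL-60 differentiation to IC50 for SC-3 growth inhibition. HL-60: cells in RPMI 1640 with or without compound for three days, then NBT 0.2% plus TPA 20 nM in PBS (1:1) for 20 min at 37 °C; NBT-positive cells counted among 200–300. SC-3: cells in MEM, 10% FBS, 10 nM testosterone with or without compound, three days, 37 °C, 5% CO2.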

Assay [2] deals with T1, Vitamin D3 receptor (Homo sapiens) (UniProt P11473).
T1 sequence (whole entry): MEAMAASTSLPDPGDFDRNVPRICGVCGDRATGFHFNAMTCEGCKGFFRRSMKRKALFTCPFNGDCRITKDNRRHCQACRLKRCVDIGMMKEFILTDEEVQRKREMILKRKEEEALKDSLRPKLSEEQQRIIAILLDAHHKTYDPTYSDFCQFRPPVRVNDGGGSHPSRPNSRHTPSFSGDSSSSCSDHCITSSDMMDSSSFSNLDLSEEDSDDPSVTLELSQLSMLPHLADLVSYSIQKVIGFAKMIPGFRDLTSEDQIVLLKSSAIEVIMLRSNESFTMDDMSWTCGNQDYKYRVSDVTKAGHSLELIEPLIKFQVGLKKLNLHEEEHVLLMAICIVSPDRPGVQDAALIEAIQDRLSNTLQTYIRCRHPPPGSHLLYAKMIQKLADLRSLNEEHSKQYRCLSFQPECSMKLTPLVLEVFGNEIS
The experiment in a line: Vitamin D3 agonistic activity as effective dose for HL-60 monocytic cell differentiation. It is filed as functional, cell-based. The method, boiled down: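 HL-60 cells held in RPMI 1640 with or without test compound for three days. Cells were then mixed 1:1 (v/v) with PBS containing 0.2% NBT and 20 nM TPA and kept 20 min at 37 °C. NBT-positive cells were counted among 200–300 cells to give the ED50. Differentiation was also checked by Wright–Giemsa morphology.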

The target in another assay is T2, Androgen receptor (Homo sapiens, UniProt P10275).
T2 sequence (P10275 whole entry): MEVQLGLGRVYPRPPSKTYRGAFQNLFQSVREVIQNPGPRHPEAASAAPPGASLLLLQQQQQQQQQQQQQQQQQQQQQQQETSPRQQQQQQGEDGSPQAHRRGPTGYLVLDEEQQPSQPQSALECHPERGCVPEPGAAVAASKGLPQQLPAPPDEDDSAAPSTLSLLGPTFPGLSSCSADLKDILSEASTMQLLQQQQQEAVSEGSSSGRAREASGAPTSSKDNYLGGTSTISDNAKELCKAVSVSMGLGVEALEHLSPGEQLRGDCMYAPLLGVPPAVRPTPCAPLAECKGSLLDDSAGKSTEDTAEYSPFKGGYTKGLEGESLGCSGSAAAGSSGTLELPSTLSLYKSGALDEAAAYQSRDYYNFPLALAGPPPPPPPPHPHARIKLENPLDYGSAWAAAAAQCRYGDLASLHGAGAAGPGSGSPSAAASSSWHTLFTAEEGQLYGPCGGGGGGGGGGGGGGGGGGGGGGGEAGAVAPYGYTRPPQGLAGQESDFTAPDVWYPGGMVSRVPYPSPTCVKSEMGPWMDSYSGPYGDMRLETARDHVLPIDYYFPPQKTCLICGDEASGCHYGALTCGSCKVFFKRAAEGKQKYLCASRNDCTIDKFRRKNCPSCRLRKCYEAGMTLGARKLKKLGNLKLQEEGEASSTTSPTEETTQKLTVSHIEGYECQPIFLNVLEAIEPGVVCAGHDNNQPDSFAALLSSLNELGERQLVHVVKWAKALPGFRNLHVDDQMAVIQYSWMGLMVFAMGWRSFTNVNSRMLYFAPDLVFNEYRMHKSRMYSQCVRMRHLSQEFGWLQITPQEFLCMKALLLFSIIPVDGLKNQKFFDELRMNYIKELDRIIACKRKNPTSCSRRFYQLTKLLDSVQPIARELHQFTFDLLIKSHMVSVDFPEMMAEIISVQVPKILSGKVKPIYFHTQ
Briefly: Binding affinity to androgen receptor by incubation with GST-hARLBD and [3H]testosterone.

For `CCC(CC)(c1ccc(NCC(=O)C(C)(C)C)c(C)c1)c1ccc(NCC(=O)C(C)(C)C)c(C)c1`, the Ratio in assay [1] was determined as 0.45. In assay [2], this molecule yielded an ED50 of 450 nM.

`CCC(CC)(c1ccc(OCC(O)CO)c(C)c1)c1ccc(OCC(O)C(C)(C)C)c(C)c1` (centres undefined): the Ratio in assay [1] came out at 2.31. In assay [2], this molecule yielded an ED50 of 44 nM.

With `CCC(CC)(c1ccc(NCCC(C)(C)O)c(C)c1)c1ccc(NCCC(C)(C)O)c(C)c1`, in assay [1], the Ratio came to 0.13. The molecule further displayed an ED50 in assay [2] of 900 nM. The molecule further displayed a Ki on Androgen receptor of 3380 nM.

Regarding `CCC(CC)(c1ccc(NCC(O)CO)c(C)c1)c1ccc(OCC(=O)C(C)(C)C)c(C)c1` (centres undefined), the Ratio in assay [1] stood at 14.5. Moreover, in assay [2], the ED50 came to 110 nM. The molecule also showed a Ki at Androgen receptor of 1170 nM.

Consider `CCC(CC)(c1ccc(NCC(O)C(C)(C)C)c(C)c1)c1ccc(NCC(O)C(C)(C)C)c(C)c1` (centres undefined), for which the Ratio in assay [1] was 1.2. In assay [2], this molecule gave an ED50 of 1200 nM.

As for `CCC(CC)(c1ccc(NCCC(C)(C)O)c(C)c1)c1ccc(OCC(=O)C(C)(C)C)c(C)c1`, the Ratio in assay [1] stood at 0.45. Further, the ED50 in assay [2] turned out to be 370 nM. Also, at Androgen receptor, the Ki turned out to be 2900 nM.

As for `CCC(CC)(c1ccc(NCC(=O)C(C)(C)C)c(C)c1)c1ccc(OCC(=O)C(C)(C)C)c(C)c1`, the Ratio in assay [1] is 0.38. The molecule further registered an ED50 in assay [2] of 450 nM.

Consider `CCC(CC)(c1ccc(OCC(=O)C(C)(C)C)c(C)c1)c1ccc(OCC(=O)C(C)(C)C)c(C)c1`, for which the Ratio in assay [1] came to 0.22. Moreover, in assay [2], the ED50 turned out to be 410 nM.

`CCC(CC)(c1ccc(NCC(O)CO)c(C)c1)c1ccc(OCC(O)C(C)(C)C)c(C)c1` (centres undefined): the Ratio in assay [1] was 5.78. The ED50 in assay [2] was determined as 52 nM. The molecule also registered a Ki at Androgen receptor of 1510 nM.

`CCC(CC)(c1ccc(O)c(C)c1)c1ccc(NCC(=O)C(C)(C)C)c(C)c1`: the Ratio in assay [1] is 0.43. Further, the ED50 in assay [2] was found to be 1500 nM.

The record behind these values is ChEMBL document CHEMBL1141063, “Ligands with dual vitamin D3-agonistic and androgen-antagonistic activities” (Bioorg Med Chem Lett, 2005).
